Measurements from ChEMBL document CHEMBL1154830, “A beta-carboline alkaloid from the Papua New Guinea marine sponge hyrtios reticulatus” (J Nat Prod, 2010).
Converted amounts (≈) assume the structure as drawn. The source made the active and inactive calls. The rule behind the calls is not given here.

Tests used:
[1] = Cytotoxic activity against human H522-T1 cells after 96 hrs by luminescent cell viability assay; format: functional, cell-based; settings: H522-T1, 96 h
MDA-MB-435 = experiment: Cytotoxic activity against human MDA-MB-435 cells after 96 hrs by luminescent cell viability assay; format: functional, cell-based; settings: MDA-MB-435, 96 h
U-937 = experiment: Cytotoxic activity against human U937 cells after 96 hrs by luminescent cell viability assay; format: functional, cell-based; settings: U-937, 96 h
BT-549 = experiment: Cytotoxic activity against human BT549 cells after 96 hrs by luminescent cell viability assay; format: functional, cell-based; settings: BT-549, 96 h
In short: (§1)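 Cells in 96-well plates grown without compound or with continuous exposure to 1.5–50,000 nM test compound for 96 h. Growth read by CellTiter-Glo luminescence. IC50 is the concentration giving 50% growth inhibition relative to untreated cells. Two separate replicate experiments.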

DU-145 = experiment: Cytotoxic activity against human DU145 cells after 96 hrs by luminescent cell viability assay; format: functional, cell-based; settings: DU-145, 96 h; in short: as §1
NCI-H460 = experiment: Cytotoxic activity against human H460 cells after 96 hrs by luminescent cell viability assay; format: functional, cell-based; settings: NCI-H460, 96 h; in short: as §1
HCC 2998 = experiment: Cytotoxic activity against human HCC2998 cells after 96 hrs by luminescent cell viability assay; format: functional, cell-based; settings: HCC 2998, 96 h
HT-29 = experiment: Cytotoxic activity against human HT-29 cells after 96 hrs by luminescent cell viability assay; format: functional, cell-based; settings: HT-29, 96 h; in short: as §1
MCF7 = experiment: Cytotoxic activity against human MCF7 cells after 96 hrs by luminescent cell viability assay; format: functional, cell-based; settings: MCF7, 96 h
OVCAR-5 = experiment: Cytotoxic activity against human OVCAR5 cells after 96 hrs by luminescent cell viability assay; format: functional, cell-based; settings: OVCAR-5, 96 h
SF-539 = experiment: Cytotoxic activity against human SF539 cells after 96 hrs by luminescent cell viability assay; format: functional, cell-based; settings: SF-539, 96 h
SR = experiment: Cytotoxic activity against human SR cells after 96 hrs by luminescent cell viability assay; format: functional, cell-based
UACC-257 = experiment: Cytotoxic activity against human UACC257 cells after 96 hrs by luminescent cell viability assay; format: functional, cell-based; settings: UACC-257, 96 h
HeLa [2] = experiment: Cytotoxicity against human HeLa cells at 230 uM after 24 hrs; format: functional
In short: (§2)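 HeLa cells plated at 1500 cells/well and held overnight at 37 °C, 5% CO2, then compound pinned in. After 24 h, fixed in 4% formaldehyde for 20 min, permeabilized with 0.5% Triton X-100 in PBS for 10 min and blocked. Actin stained with rhodamine-phalloidin for 20 min and DNA with Hoechst 33342.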

HeLa [3] = experiment: Cytotoxicity against human HeLa cells assessed as disruption of cytoskeleton at 230 uM after 24 hrs by rhodamine-phalloidin staining method; format: functional, cell-based; in short: as §2
HeLa [4] = experiment: Cytotoxicity against human HeLa cells assessed as nuclear blebbing at 230 uM after 24 hrs by hoechst 33342 staining method; format: functional, cell-based; in short: as §2

O=C(O)c1cc2c([nH]c3ccc(O)cc32)c(C(=O)c2c[nH]cn2)n1 [HYRTIOCARBOLIN]
IC50 [1]: 1.2 µg/mL (≈ 3.72 µM)
IC50 (MDA-MB-435): 3 µg/mL (≈ 9.31 µM)
IC50 (U-937): 1.5 µg/mL (≈ 4.65 µM)
IC50 (BT-549): 45 µg/mL (≈ 140 µM)
IC50 (DU-145): 34 µg/mL (≈ 105 µM)
IC50 (NCI-H460): 17 µg/mL (≈ 52.7 µM)
IC50 (HCC 2998): > 50 µg/mL
IC50 (HT-29): > 50 µg/mL
IC50 (MCF7): > 50 µg/mL
IC50 (OVCAR-5): > 50 µg/mL
IC50 (SF-539): > 50 µg/mL
IC50 (SR): > 50 µg/mL
IC50 (UACC-257): > 50 µg/mL
inhibition at 230 µM (HeLa [2]): 57%
Activity (HeLa [3]): Active
Activity (HeLa [4]): Active
